The record followed here is ChEMBL document CHEMBL4477197, “Antitumor Activity of Spicatoside A by Modulation of Autophagy and Apoptosis in Human Colorectal Cancer Cells” (J Nat Prod, 2016).

pIC50: −log10 of the molar value. Calls of active or inactive are those of the source. No cut-off for these calls is given here.

Series [1] has as its system HCT-116. The series can be described thus: Antitumor activity against human HCT116 cells xenografted in BALB/c-nu mouse assessed as inhibition of tumor volume at 2.5 mg/kg, ip administered three times per week for 28 days measured every 3 to 4 days of dosing relative to control. Type of series: functional. Particulars: HCT-116, ip. A digest of the protocol: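 HCT116 cells (2 × 106 in 200 μL medium) injected subcutaneously into the right flank of nude mice; at ~200 mm3, mice randomized into groups of five. Compound at 2.5 or 5 mg/kg, dissolved in normal saline with 0.5% Tween 80, given ip three times weekly for 28 days; vehicle controls got equal volume. Tumor volume measured by caliper every 3–4 days.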
(A xenograft is tissue or cells of one species grown in another, often human tumour cells in immunodeficient mice.)

Series [2] has as its system HCT-116. The series can be described thus: Induction of apoptosis in human HCT116 cells assessed as cell shrinkage after 48 hrs. The class given is functional, cell-based.
Series [3] has as its system HCT-116. The series can be described thus: Cell cycle arrest in human HCT116 cells assessed as accumulation at subG1 phase at 10 uM after 48 hrs by propidium iodide staining based flow cytometry. Type of series: functional. (In general: Flow cytometry measures light scatter and fluorescence of single cells or particles in a stream.)
The nature of series [4]: Toxicity in BALB/c-nu mouse xenografted with human HCT116 cells assessed as change in body weight at 2.5 to 5 mg/kg, ip administered three times per week for 28 days measured during compound dosing relative to control. The class given is organism-based. Particulars: in vivo, 672 h. Put shortly: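 Nude mice carried subcutaneous flank HCT116 implants (2 × 10^6 cells in 200 μL medium). At about 200 mm3 they were randomised into groups of five. Compound at 2.5 or 5 mg/kg in saline with 0.5% Tween 80 was given ip three times weekly for 4 weeks; controls received vehicle. Body weight was monitored throughout for toxicity.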

The next series has as its system MRC5. The series can be described thus: Antiproliferative activity against human MRC5 cells after 24 to 72 hrs by SRB assay. The class given is cell-based. A digest of the protocol:
(§1)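 Cells from ATCC were grown at 37 °C in 5% CO2, in RPMI 1640 (A549, HCT116, SNU-638) or DMEM (MDA-MB-231, SK-HEP-1, MRC5) with 10% FBS. They were seeded at 6 × 10^3 cells/well for 24 h, then exposed for 72 h. Cells were TCA-fixed, stained with 0.4% SRB, and read at 515 nm against day-zero plates. IC50 came from nonlinear regression, as means ± SD.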
Background: The SRB assay estimates cell density from bound dye.

The test system of series [5] is HCT-116. The series can be described thus: Induction of apoptosis in human HCT116 cells assessed as activation of PARP cleavage at 10 to 30 uM after 48 hrs by Western blot analysis. The class given is functional, cell-based. A digest of the protocol:
(§2)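 HCT116 cells were treated with the indicated concentrations for 48 h. Lysates were prepared in SDS sample buffer and 10–30 μg protein was separated by SDS-PAGE, blotted to PVDF and blocked in 5% BSA. Cleaved caspase-8, -9, -3 and PARP were detected by ECL.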

Series [6] has as its system HCT-116. The series can be described thus: Induction of apoptosis in human HCT116 cells assessed as downregulation of Bcl-2 levels at 10 to 30 uM after 48 hrs by Western blot analysis. The class given is functional, cell-based.
Series [7] deals with HCT-116. The series can be described thus: Induction of autophagy in human HCT116 cells assessed as upregulation of cathepsin D expression at 10 to 30 uM after 24 hrs by Western blot analysis. The class given is functional, cell-based. Put shortly: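 HCT116 cells were cultured 24 h with the indicated concentrations. Lysates were made in SDS buffer with NaF and orthovanadate and quantified by BCA; 10–30 μg protein was separated by 6–15% SDS-PAGE and transferred to PVDF. After 5% BSA blocking, blots were probed for LC3-II, beclin 1, p62, LAMP1 and cathepsin D, with ECL detection.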

Series [8] deals with HCT-116. The series can be described thus: Growth inhibition of human HCT116 cells at 5 to 40 uM in presence of autophagy inhibitor 3-MA after 48 hrs by SRB assay. The class given is functional, cell-based. Put shortly: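 SRB proliferation assay on HCT116 cells given graded concentrations for 48 h with or without 2 mM 3-MA. Cells were TCA-fixed, stained with 0.4% SRB, solubilized in 10 mM Tris pH 10.0 and read at 515 nm. Growth was normalized to day-zero and vehicle wells. Means ± SD, n = 3.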

In a further series the test system is SK-HEP1. The series can be described thus: Antiproliferative activity against human SKHEP1 cells after 24 to 72 hrs by SRB assay. Type of series: functional, cell-based. A digest of the protocol:
as §1

Series [9] deals with HCT-116. The series can be described thus: Induction of apoptosis in human HCT116 cells assessed as PARP cleavage at 30 uM upto 48 hrs by Western blot analysis. The class given is functional, cell-based. Put shortly: (§3)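 Time course: HCT116 cells were exposed to 30 μM compound for 6, 12, 24, 36 and 48 h. LC3-II, beclin 1, cleaved caspase-8 and cleaved PARP were measured by Western blot (SDS-PAGE, PVDF, ECL) with β-actin as internal standard.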

The target of series [10] is MAP kinase p38 (Homo sapiens) (UniProt O15264+Q15759+Q16539+P53778). The series can be described thus: Induction of p38 phosphorylation in human HCT116 cells after 24 hrs by Western blot analysis. Type of series: cell-based.
Series [11] can be described thus: Inhibition of PI3K/Akt/mTOR in human HCT116 cells assessed as downregulation of PI3K p101 at 10 to 30 uM after 24 hrs by Western blot analysis. The class given is cell-based. A digest of the protocol: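 HCT116 cells were lysed after 24 h with the indicated concentrations. PI3K, PTEN, Akt and mTOR were immunoblotted (SDS-PAGE, PVDF, 5% BSA block, ECL).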
Series [12] deals with HCT-116. The series can be described thus: Induction of autophagy in human HCT116 cells assessed as accumulation of LC3-2 at 30 uM after 24 hrs in presence of autophagy inhibitor 3-MA by Western blot analysis. Type of series: functional, cell-based. A digest of the protocol: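 HCT116 cells were pretreated 1 h with 2 mM 3-MA, then given 30 μM compound for a further 24 h. Whole-cell lysates were immunoblotted for LC3-II and cleaved PARP, with β-actin as loading standard and ECL detection. Blots are representative of three separate determinations.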

Series [13] concerns HCT-116. The series can be described thus: Induction of apoptosis in human HCT116 cells assessed as increase in cytochrome c levels in cytosol after 48 hrs by Western blot analysis. The class given is functional, cell-based.
The test system of series [14] is HCT-116. The series can be described thus: Induction of autophagy in human HCT116 cells assessed as increase in LC3-2 expression at 30 uM at 24 hrs by Western blot analysis. The class given is functional, cell-based.
The test system of series [15] is HCT-116. The series can be described thus: Cell cycle arrest in human HCT116 cells assessed as accumulation at subG1 phase at 30 uM after 48 hrs by propidium iodide staining based flow cytometry. Type of series: functional.
Series [16] relates to HCT-116. The series can be described thus: Antiproliferative activity against human HCT116 cells after 24 to 72 hrs by SRB assay. The class given is functional, cell-based. A digest of the protocol: as §1
Series [17] in a line: Inhibition of PI3K/Akt/mTOR in human HCT116 cells assessed as suppression of mTOR phosphorylation at Ser2448 at 10 to 30 uM after 24 hrs by Western blot analysis. Type of series: cell-based. Put shortly:
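HCT116 cells (RPMI 1640, 10% FBS, 37 °C, 5% CO2) exposed to the compound for 24 h, then lysed in 2× SDS sample buffer with NaF and orthovanadate and boiled. BCA-normalised protein (10−30 μg) run on 6−15% SDS-PAGE and blotted to PVDF. Blocked in 5% BSA/PBS-Tween, probed for PI3K, PTEN, Akt and mTOR, and detected by ECL. Blots are representative of three determinations.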

Series [18] relates to HCT-116. The series can be described thus: Induction of apoptosis in human HCT116 cells assessed as activation of caspase 8 at 10 to 30 uM after 48 hrs by Western blot analysis. The class given is functional, cell-based. Put shortly:
as §2

Series [19] concerns HCT-116. The series can be described thus: Induction of apoptosis in human HCT116 cells assessed as caspase 8 cleavage at 30 uM upto 48 hrs by Western blot analysis. The class given is functional, cell-based. Put shortly: as §3

The inhibition in vivo is the percentage by which the read-out fell short of the control. One may read the pIC50 as −log10 of the IC50, conventionally taken in molar units. The low end stands for a high IC50, the high end for a low IC50. On to `C[C@H]1CC[C@@]2(OC1)O[C@H]1C[C@H]3[C@@H]4CC=C5C[C@@H](O)C[C@@H](O[C@@H]6O[C@H](C)[C@H](O)[C@H](O[C@@H]7OC[C@@H](O)[C@H](O)[C@H]7O)[C@H]6O[C@@H]6O[C@H](CO)[C@@H](O)[C@H](O)[C@H]6O)[C@]5(C)[C@H]4CC[C@]3(C)[C@H]1[C@@H]2C`, for which the inhibition in vivo at 2.5 mg/kg with HCT-116 [1] is 38.8%. For the same compound, the outcome with HCT-116 [2], in the series with HCT-116 [5], in the series on HCT-116 [6], with HCT-116 [7], in the series with HCT-116 [9] and in the series on HCT-116 [14] was Active. The result with HCT-116 [18] and in the series on HCT-116 [19] was Active. Further, the Activity with HCT-116 [3] is 5.52%; in [4], “Non-Toxic”; in series [10], “Dose-dependent effect”; in the series on HCT-116 [13], “Dose-dependent effect”; in the series on HCT-116 [15] it was 45.37%. For the same compound, the negative-log IC50 (pIC50) in the series with MRC5 was 4.09; in the series on SK-HEP1 it was 4.81; in the series on HCT-116 [16], 4.86. In addition, the “growth inhibition (GI)” value with HCT-116 [8] was “Active”. The inhibition entry in series [11] and in series [17] was “Active” each time. Besides, the outcome in the series with HCT-116 [12] was inactive.
